# According to ChEMBL document CHEMBL4020832, “Development of (6 R)-2-Nitro-6-[4-(trifluoromethoxy)phenoxy]-6,7-dihydro-5 H-imidazo[2,1- b][1,3]oxazine (DNDI-8219): A New Lead for Visceral Leishmaniasis” (J Med Chem, 2018):
# Tests used:
# Mus musculus [1] = assay: (§1) Half life in Swiss albino mouse at 1 mg/kg, iv by LC-MS/MS analysis; format: ADME, organism-based; conditions: in vivo
# [2] = Volume of distribution at steady state in Swiss albino mouse at 1 mg/kg, iv by LC-MS/MS analysis; format: ADME, organism-based; conditions: in vivo, read-out: Vdss
# In short: (§2)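 Male Swiss albino mice given 1 mg/kg iv in 20% NMP/40% PEG-400 in 100 mM citrate buffer pH 3. Plasma sampled at 0.083, 0.25, 0.5, 1, 2, 4, 6, 8, 10, 24 and 48 h. Levels measured by LC–MS/MS; noncompartmental PK parameters.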
# Liver [3] = assay: Metabolic stability in human liver microsomes assessed as parent compound remaining at 0.5 uM after 0.5 hr; format: ADME, microsome
# Mus musculus [4] = assay: Oral bioavailability in Swiss albino mouse at 25 mg/kg by LC-MS/MS analysis; format: ADME, organism-based; conditions: in vivo
# In short: (§3)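 Male Swiss albino mice dosed orally at 25 mg/kg as a suspension in 0.5% CMC/0.08% Tween 80 in water. Plasma sampled 0.25–48 h, analysed by LC–MS/MS. F from dose-normalized AUClast against a 1 mg/kg iv dose.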
# [5] = Tmax in Swiss albino mouse at 25 mg/kg, po by LC-MS/MS analysis; format: ADME, organism-based; conditions: in vivo; in short: as §3
# [6] = Clearance in Swiss albino mouse at 1 mg/kg, iv by LC-MS/MS analysis; format: ADME, organism-based; conditions: in vivo
# [7] = Cmax in Swiss albino mouse at 25 mg/kg, po by LC-MS/MS analysis; format: ADME, organism-based; design: dose 25 mg/kg, route oral; conditions: in vivo
# [8] = AUClast in Swiss albino mouse at 1 mg/kg, iv after 24 to 48 hrs by LC-MS/MS analysis; format: ADME, organism-based; conditions: in vivo
# Liver [9] = assay: Metabolic stability in CD-1 mouse liver microsomes assessed as parent compound remaining at 0.5 uM after 0.5 hr; format: ADME, microsome
# [10] = AUClast in Swiss albino mouse at 25 mg/kg, po after 24 to 48 hrs by LC-MS/MS analysis; format: ADME, organism-based; conditions: in vivo
# [11] = Metabolic stability in hamster liver microsomes assessed as parent compound remaining at 0.5 uM after 0.5 hr; format: ADME, microsome; conditions: read-out: Stability
# [12] = Initial concentration in Swiss albino mouse at 1 mg/kg, iv by LC-MS/MS analysis; format: ADME, organism-based; conditions: in vivo; in short: as §2
# [13] = as §1; format: ADME, organism-based; conditions: Swiss albino, in vivo
# [14] = Metabolic stability in hamster liver microsomes assessed as parent compound remaining at 1 uM after 1 hr; format: ADME, microsome; conditions: read-out: Stability
# Mus musculus [15] = assay: Cmax in Swiss albino mouse at 40 mg/kg, po by LC-MS/MS analysis; format: ADME, organism-based; design: dose 40 mg/kg, route oral; conditions: in vivo
# Mus musculus [16] = assay: AUClast in Swiss albino mouse at 40 mg/kg, po after 24 to 48 hrs by LC-MS/MS analysis; format: ADME, organism-based; conditions: in vivo
# [17] = Volume of distribution at steady state in golden Syrian hamster at 2 mg/kg, iv by LC-MS/MS analysis; format: ADME, organism-based, Mesocricetus auratus; conditions: in vivo, read-out: Vdss
# In short: (§4)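 Fasted female golden Syrian hamsters given 2 mg/kg iv as a solution in 20% NMP and 40% PEG-400 in citrate buffer pH 3. Plasma concentrations determined by LC–MS/MS to derive PK parameters.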
# [18] = AUClast in golden Syrian hamster at 2 mg/kg, iv after 24 to 48 hrs by LC-MS/MS analysis; format: ADME, organism-based, Mesocricetus auratus; conditions: in vivo
# In short: (§5)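 Fasted female golden Syrian hamsters. IV dose was 2 mg/kg as a solution in 20% NMP and 40% PEG-400 in citrate buffer (pH 3). Oral dosing at 40–50 mg/kg used PEG-400 as vehicle. Plasma was quantified by LC–MS/MS. AUClast was taken to the last time point (24 or 48 h).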
# [19] = Half life in Swiss albino mouse at 40 mg/kg, po by LC-MS/MS analysis; format: ADME, organism-based; conditions: in vivo
# [20] = Initial concentration in golden Syrian hamster at 2 mg/kg, iv by LC-MS/MS analysis; format: ADME, organism-based, Mesocricetus auratus; conditions: in vivo; in short: as §4
# [21] = Tmax in golden Syrian hamster at 40 mg/kg, po by LC-MS/MS analysis; format: ADME, organism-based, Mesocricetus auratus; conditions: in vivo
# [22] = Half life in golden Syrian hamster at 40 mg/kg, po by LC-MS/MS analysis; format: ADME, organism-based, Mesocricetus auratus; conditions: in vivo
# Mus musculus [23] = assay: Tmax in Swiss albino mouse at 40 mg/kg, po by LC-MS/MS analysis; format: ADME, organism-based; conditions: in vivo
# Liver [24] = assay: Metabolic stability in CD-1 mouse liver microsomes assessed as parent compound remaining at 1 uM after 1 hr; format: ADME, microsome
# [25] = AUClast in golden Syrian hamster at 40 mg/kg, po after 24 to 48 hrs by LC-MS/MS analysis; format: ADME, organism-based, Mesocricetus auratus; conditions: in vivo; in short: as §5
# Syrian golden hamster [26] = assay: Oral bioavailability in golden Syrian hamster at 40 mg/kg by LC-MS/MS analysis; format: ADME, organism-based, Mesocricetus auratus; conditions: in vivo
# [27] = Half life in golden Syrian hamster at 2 mg/kg, iv by LC-MS/MS analysis; format: ADME, organism-based, Mesocricetus auratus; conditions: in vivo; in short: as §5
# [28] = Clearance in golden Syrian hamster at 2 mg/kg, iv by LC-MS/MS analysis; format: ADME, organism-based, Mesocricetus auratus; conditions: in vivo
# Liver [29] = assay: Metabolic stability in human liver microsomes assessed as parent compound remaining at 1 uM after 1 hr; format: ADME, microsome
# [30] = Cmax in golden Syrian hamster at 40 mg/kg, po by LC-MS/MS analysis; format: ADME, organism-based, Mesocricetus auratus; design: dose 40 mg/kg, route oral; conditions: in vivo; in short: as §5
# [31] = AUClast in golden Syrian hamster at 50 mg/kg, po after 24 to 48 hrs by LC-MS/MS analysis; format: ADME, organism-based, Mesocricetus auratus; conditions: in vivo; in short: as §5
# [32] = Tmax in golden Syrian hamster at 50 mg/kg, po by LC-MS/MS analysis; format: ADME, organism-based, Mesocricetus auratus; conditions: in vivo
# Syrian golden hamster [33] = assay: Oral bioavailability in golden Syrian hamster at 50 mg/kg by LC-MS/MS analysis; format: ADME, organism-based, Mesocricetus auratus; conditions: in vivo
# [34] = Half life in golden Syrian hamster at 50 mg/kg, po by LC-MS/MS analysis; format: ADME, organism-based, Mesocricetus auratus; conditions: in vivo
# [35] = Cmax in golden Syrian hamster at 50 mg/kg, po by LC-MS/MS analysis; format: ADME, organism-based, Mesocricetus auratus; design: dose 50 mg/kg, route oral; conditions: in vivo; in short: as §5
SMILES,Vd [2] [L/kg],Stability (Liver [3]) [%],F (Mus musculus [4]) [%],Tmax [5] [h],clearance [6] [mL/min/kg],Cmax [7] [ng/mL],AUC(0-t) [8] [ng·h/mL],Stability (Liver [9]) [%],AUC(0-t) [10] [ng·h/mL],"remaining at 0.5 h, 0.5 µM [11] [%]",C0 [12] [ng/mL],half-life [13] [h],"remaining at 1 h, 1 µM [14] [%]",Vd [17] [L/kg],AUC(0-t) [18] [ng·h/mL],C0 [20] [ng/mL],Stability (Liver [24]) [%],half-life [27] [h],clearance [28] [mL/min/kg],Stability (Liver [29]) [%],other results
O=[N+]([O-])c1cn2c(n1)OCC(COc1ccc(OC(F)(F)F)cc1)C2 (centres undefined),2.5,78,50,1,13,1500,1250,88,15700,70,340,,,,,,,,,,t1/2 (Mus musculus [1]): 2 h
O=[N+]([O-])c1cn2c(n1)OCC(COc1ccc(-c3ccc(OC(F)(F)F)cc3)nc1)C2 (centres undefined),1.9,,11,10,1.2,870,,96,,88,750,20,,,,,,,,,
O=[N+]([O-])c1cn2c(n1)OCC(COc1ccc(-c3ccc(F)cc3)nc1)C2 (centres undefined),1.8,,15,8,5.2,840,3180,,12000,64,440,2.7,,,,,,,,,
O=[N+]([O-])c1cn2c(n1)OC[C@H](OCc1ccc(-c3ccc(OC(F)(F)F)cc3F)cn1)C2,,75,,,,,,79,,69,,,10,4.2,1890,940,40,3.9,18,27,Cmax (Mus musculus [15]): 32000 ng/mL; AUClast (Mus musculus [16]): 265000 ng·h/mL; half-life [19]: 6.1 h; Tmax [21]: 2 h; half-life [22]: 3.9 h; Tmax (Mus musculus [23]): 3.3 h; AUC(0-t) [25]: 26700 ng·h/mL; F (Syrian golden hamster [26]): 74%; Cmax [30]: 4200 ng/mL
O=[N+]([O-])c1cn2c(n1)OC[C@H](OCc1ccc(-c3ccc(F)cc3F)nc1)C2,,,,,,,,,,,,,10,5.4,710,520,67,1.4,59,58,AUC(0-t) [31]: 3400 ng·h/mL; Tmax [32]: 1.7 h; F (Syrian golden hamster [33]): 21%; half-life [34]: 17 h; Cmax [35]: 1100 ng/mL
